System: Murine hepatitis virus
Experiment: Dose required to inhibit the growth of mouse hepatitis virus (MHV) in infected mouse astrocytoma (DBT) cells using plaque assay
Format: functional
Method in brief: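 DBT monolayers infected with MHV at MOI 1 to 5, adsorbed 1 h at room temperature, then given MEM with 5% FCS plus compound (final 0.97 to 3030 μM, 0.15% DMSO) at 37 °C. Media harvested 18 h postinfection and titred by plaque assay on DBT cells (0.75% agarose overlay, 48 h, neutral red). Run in duplicate. % inhibition = (1 − T/C) × 100; TCID50 by probit analysis.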

Row | Compound | EC50 [µM]
1 | Cc1ccc(S(=O)(=O)O)cc1.N/C(=N\O)N/N=C/c1cc(O)c(O)c(O)c1 | 150
2 | Cc1ccc(S(=O)(=O)O)cc1.N/C(=N\O)N/N=C/c1c(O)cc(O)cc1O | 18.1
3 | Cc1ccc(S(=O)(=O)O)cc1.N/C(=N\O)N/N=C/c1nccc2ccccc12 | 47.7
4 | Cc1ccc(S(=O)(=O)O)cc1.N/C(=N\O)N/N=C/c1c2ccccc2c(Cl)c2ccccc12 | 7.12
5 | Cc1ccc(S(=O)(=O)O)cc1.N/C(=N\O)N/N=C/c1cc([N+](=O)[O-])cc([N+](=O)[O-])c1O | 273
6 | C=CCc1cccc(/C=N/N/C(N)=N/O)c1O.Cc1ccc(S(=O)(=O)O)cc1 | 3.42
7 | Cc1ccc(S(=O)(=O)O)cc1.N/C(=N\O)N/N=C/c1cc2c(cc1Cl)OCO2 | 9.14
8 | Cc1ccc(S(=O)(=O)O)cc1.N/C(=N\O)N/N=C/c1ccc2c(c1)OCCO2 | 46.1
9 | Cc1ccc(S(=O)(=O)O)cc1.N/C(=N\O)N/N=C/c1cc(Br)cc(Br)c1O | 9.5
10 | Cc1ccc(S(=O)(=O)O)cc1.N/C(=N\O)N/N=C/c1ccc(O)c(O)c1O | 183
11 | Cc1ccc(S(=O)(=O)O)cc1.N/C(=N\O)N/N=C/c1ncccc1O | 89.9
12 | Cc1ccc(S(=O)(=O)O)cc1.Cc1ncc(COP(=O)(O)O)c(/C=N/N=C(/N)NO)c1O | 40.8
13 | Cc1ccc(S(=O)(=O)O)cc1.N/C(=N\O)N/N=C/c1ccccc1O | 76
14 | Cc1ccc(S(=O)(=O)O)cc1.N/C(=N\O)N/N=C/c1ccc2ccccc2n1 | 39.3
15 | Cc1ccc(S(=O)(=O)O)cc1.N/C(=N\O)N/N=C/c1cc(Cl)cc(Cl)c1O | 9.54
